# Only some compounds are listed: those with a hit (about 2.5% of all), similar ones and a draw of the others.
# PglD inh: blocks C. jejuni PglD acetyltransferase activity | AID 602405 | 360,000 compounds, 0.098% hits | purified PglD enzyme, DTNB colorimetric CoA detection | inhibition, % at 12.5 µM; in the data active = inhibition above about 16%, passing the limit was not always enough; inconclusive = no clear call, values can overlap the other calls
# E-selectin induc: E-selectin induction on HUVECs. P16581. HUVEC E-selectin immunofluorescence imaging; normalized: neutral wells 0, TNF-alpha wells 100. activation, % at 7.58 µM. 260,000 compounds, 0.37% hits. AID 686992;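 active = mean E-selectin-positive cell signal at least 10% of the positive control, reached in at least 60% of replicates, without over 20% cell loss; inconclusive = no rule given, readout overlaps actives, possibly toxicity-flagged; inactive = the rest, including those meeting only one limit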
# Target sequence (P16581 whole entry, looked up): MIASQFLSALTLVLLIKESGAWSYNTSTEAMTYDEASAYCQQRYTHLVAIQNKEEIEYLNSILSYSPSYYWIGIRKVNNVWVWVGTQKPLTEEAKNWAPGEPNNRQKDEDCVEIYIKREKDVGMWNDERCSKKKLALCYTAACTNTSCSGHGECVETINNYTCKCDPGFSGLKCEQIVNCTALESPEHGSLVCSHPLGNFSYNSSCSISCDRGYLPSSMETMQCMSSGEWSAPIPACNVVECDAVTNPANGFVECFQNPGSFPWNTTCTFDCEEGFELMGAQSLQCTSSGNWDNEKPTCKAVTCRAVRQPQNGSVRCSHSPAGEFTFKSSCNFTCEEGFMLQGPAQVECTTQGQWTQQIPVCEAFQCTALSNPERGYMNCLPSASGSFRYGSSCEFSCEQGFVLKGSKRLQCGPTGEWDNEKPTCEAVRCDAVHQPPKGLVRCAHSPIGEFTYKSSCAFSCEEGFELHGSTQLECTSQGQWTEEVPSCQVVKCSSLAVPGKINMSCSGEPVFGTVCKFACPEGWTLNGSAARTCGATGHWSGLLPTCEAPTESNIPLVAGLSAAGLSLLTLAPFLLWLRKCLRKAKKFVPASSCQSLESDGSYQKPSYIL
#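 Assay system: HUVEC, human umbilical vein endothelial cells / Amount: 3,000 HUVEC/well / Controls: TNF-alpha positive control, DMSO neutral control / Compound dosing: single concentration / Medium: EGM-2 over gelatin coat / Evaluation: percent E-selectin-positive cells / Signal: immunofluorescence imaging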
# ERAP1 inh: ERAP1 (human) enzyme inhibition; Q9NZ08; recombinant ERAP1, Leu-AMC fluorescence, 60 min; inhibition, % at 10.7 µM; 340,000 compounds, 0.15% hits; AID 652197;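 active = mean replicate inhibition of at least 30%, or all replicates individually reaching that 30% level; inactive = mean below 30% and not every replicate reaching it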
# SIRT5 block: blocks human SIRT5 desuccinylation of peptide | Q9NXA8 | inhibition, % at 15 µM | 330,000 compounds, 1.1% hits | Purified SirT5, succinyl-peptide AMC, trypsin-coupled fluorescence; in the data active = inhibition above about 15%; inconclusive = no clear call, values can overlap the other calls
# DENV2 CPE rescue: inhibitors of DENV2 cytopathic effect | CPE inhibition, % at 9.99 µM | DENV2-infected cells, cytopathic effect rescue, plate reader | 350,000 compounds, 1.7% hits; in the data active = CPE inhibition above about 20%, passing the limit was not always enough; inconclusive = no clear call, values can overlap the other calls; tested in BHK-21 cells
# Numbers stand for hits; . = inactive; ? = inconclusive; / = not tested or not shown.
SMILES,PglD inh,E-selectin induc,ERAP1 inh,SIRT5 block,DENV2 CPE rescue
COc1ccc(NC(=O)CN(C)C(=O)Cc2ccc(S(=O)(=O)N3CCOCC3)s2)cc1,.,.,.,.,.
NC[C@H](Cc1ccccc1)NCCCCC1CCCCC1,.,.,.,/,35.5
CS(=O)(=O)c1cccc(C(=O)NCc2ccc(F)cc2)c1,.,/,/,/,/
CCN(CC)c1ccc(/C=N/N2CCN(Cc3ccc(C)cc3)CC2)c(O)c1,.,/,.,20,.
Cc1ccc(S(=O)(=O)Nc2ccc3c(c2)CC(=O)N([C@H](C)CO)C[C@H](C)[C@@H](CN(C)S(=O)(=O)c2c(C)noc2C)O3)cc1,.,.,.,15.8,.
Cc1nnc(SCC(=O)N(CC(C)C)c2c(N)n(Cc3ccccc3)c(=O)[nH]c2=O)n1N,.,/,.,.,78.5
Cc1ccc(-c2csc(NCCn3c(C)nc4cc(C(F)(F)F)ccc43)n2)cc1,.,/,.,/,45.0
C[C@@H]1CN([C@H](C)CO)C(=O)c2cccc(NC(=O)Nc3ccc4c(c3)OCO4)c2O[C@H]1CN(C)C(=O)Nc1ccc(C(F)(F)F)cc1,.,38,.,.,.
CCCn1nc2cc(C(=O)NCc3ccc4c(c3)OCO4)ccc2c1OCC,.,.,.,/,.
COc1ccc(CCN(C)C(=O)CSc2nc3ccccc3c(=O)n2CC2CCCO2)cc1OC (stereo not drawn),.,.,.,.,21
O=C(NCCN1CCCC(O)C1)c1cc(COc2ccc(F)cc2Cl)on1 (stereo not drawn),/,/,.,24,.
O=C1C=C(c2cc(Cl)cc(Cl)c2)C[C@@H](c2ccc3c(c2)OCO3)C1,.,.,.,/,28
O=c1ccc2c(-c3ccccc3)c3ccc(O)cc3oc-2c1,.,.,.,.,.
Cc1nn(-c2ccc(F)cc2)c(C)c1CN1CCN(CCc2ccccc2)C(CCO)C1 (stereo not drawn),/,.,.,/,.
Cc1ccccc1NC(=O)COC(=O)c1n[nH]c(=O)c2ccccc12,.,.,.,.,.
O=C(CC1c2cc(F)ccc2C=C(c2ccsc2)N1c1ccc(C#CCCO)cc1)c1ccco1 (stereo not drawn),/,.,.,17,.
O=C(NC(=S)N1CCN(c2ccccc2)CC1)c1c(F)cccc1F,.,.,.,.,75
C/C=C/c1ccc([C@H]2[C@@H](CO)N(CC3CC3)[C@@H]2CNC(=O)NC(C)C)cc1,/,.,/,.,24
C/C=C/c1ccc2c(c1)O[C@H](CN(C)Cc1ccccc1)[C@@H](C)CN([C@@H](C)CO)S2(=O)=O,.,.,.,18.0,.
COc1cc(OC)cc(C2=Cc3ccccc3C(CC(C)=O)N2c2ccc(C#CC3(O)CCCCC3)cc2)c1 (stereo not drawn),/,.,/,.,.
CC(=O)Nc1scc(C)c1-c1nc2ccccc2s1,/,.,.,.,50
CCOc1ccc(C(C(=O)NCC2CCCO2)N(CCc2cccc(C)c2)C(=O)c2snc(C(N)=O)c2N)cc1 (stereo not drawn),.,.,.,/,.
CCc1cc(-c2n[nH]c(C)c2-c2nc(C)cs2)c(O)cc1OC,/,/,.,.,.
C[C@@H]1CN([C@H](C)CO)C(=O)c2cc(N(C)C)ccc2O[C@@H](C)CCCCO[C@H]1CN(C)C(=O)Nc1cccc2ccccc12,.,/,.,.,.
Cc1cc(=O)oc2c(C)c(OC(C)C(=O)NCCCN3CCCC3=O)ccc12 (stereo not drawn),.,.,.,26,.
SMILES,PglD inh,E-selectin induc,ERAP1 inh,SIRT5 block,DENV2 CPE rescue
CC(=O)N1CCN(C(=S)NC(=O)c2ccc(F)cc2)CC1,.,.,.,.,.
CCc1cccc(C)c1N(C(=O)Cn1c(=O)[nH]c2ccccc21)C(C)COC (stereo not drawn),.,/,/,/,/
O=[N+]([O-])c1ccc2c(c1)CO[C@@]21O[C@H](CCO)C[C@H](O)[C@H]1O,.,65,/,.,.
COc1ccc(CCNS(=O)(=O)c2cc3c4c(c2)CCN4C(=O)CC3)cc1OC,/,.,.,.,.
C[C@@H]1CCCCO[C@@H](CN(C)Cc2ccc(C(=O)O)cc2)[C@H](C)CN([C@@H](C)CO)C(=O)c2cc(NS(C)(=O)=O)ccc2O1,.,.,.,.,.
O=C(NCc1ccc(F)cc1)c1cc(-c2ccccn2)nc2ccc(S(=O)(=O)N3CCOCC3)cc12,.,.,.,/,31.1
O=C1CN(C(=O)c2cccs2)c2ccccc2N1,.,/,/,/,/
COc1ccccc1-c1ccc2c(c1)O[C@H](CN(C)S(=O)(=O)c1ccc(C)cc1)[C@H](C)CN([C@H](C)CO)S2(=O)=O,.,.,.,.,.
O=C1C=C(c2ccc3c(c2)OCO3)C[C@@H](c2ccc3c(c2)OCO3)C1,.,.,/,/,?
C[C@@H]1CN([C@@H](C)CO)C(=O)c2cc(NC(=O)c3ccccc3)ccc2O[C@@H](C)CCCCO[C@H]1CN(C)C(=O)Nc1cccc2ccccc12,.,/,.,.,.
COc1ccc(S(=O)(=O)Nc2ccc3c(c2)C(=O)N([C@@H](C)CO)C[C@H](C)[C@H](CN(C)C(=O)Nc2ccc(C(F)(F)F)cc2)OCCCC[C@H](C)O3)cc1,.,.,.,.,108.7
COC(=O)c1ccc2nc(-c3ccc(C)cc3)c(CC(C)(C)C)n2c1,/,.,.,15,.
Cc1ccccc1NC(=O)C(NC1CCCCC1)C(C)C (stereo not drawn),/,/,.,36,.
O=C(O)[C@@]1(CCS(=O)(=O)c2ccccc2)COC(c2ccc(OCCCO)cc2)=N1,.,/,.,.,.
O=C1CC2c3ccccc3C1C1C(=O)N(CCO)C(=O)C21 (stereo not drawn),/,.,.,.,.
COc1ccc(S(=O)(=O)Nc2ccc3c(c2)C(=O)N([C@@H](C)CO)C[C@@H](C)[C@@H](CN(C)C(=O)Nc2ccc(C(F)(F)F)cc2)OCCCC[C@H](C)O3)cc1,.,.,.,.,.
Cc1nonc1NC(=O)CSc1cn[nH]n1,.,.,.,.,.
C/C=C/c1ccc2c(c1)[C@H]1[C@H](CCN1Cc1ccc(F)cc1)[C@H](CO)N2,/,.,.,.,38
CCCCn1c(N)c(N(CC)C(=O)c2cc(C)cc(C)c2)c(=O)[nH]c1=O,.,/,.,.,35.0
COC(=O)CN(c1ccccc1F)S(=O)(=O)c1ccc(C)cc1,/,.,.,.,.

# Screens as filed in PubChem BioAssay.
